This excerpt belongs to a sample that is enriched for hits.
PGC1a Ac signal: compounds raising PGC1a acetylation signal, primary screen, PGC1a modulator project, cell-based, U2OS, AlphaScreen, signal-increasing mode | activation, % at 15.6 µM | AID 651723, 2012 | overnight | hit rate 0.21% among 350,000;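 active = every replicate reaching activation of at least 50%, whatever the mean replicate activation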;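 also: hits raise the AlphaScreen acetylation signal above neutral controls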
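System: Flag-PGC1a/GCN5 U2OS cells | Quantity: 7000 cells/well | Times: Overnight compound treatment, 37 °C | Measured by: AlphaScreen proximity luminescence, anti-acetyl-lysine antibody | Dosing: One concentration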
The depositor's hits bear a star.

SMILES | PGC1a Ac signal
O=C(Nc1ccc(F)cc1)C1CCCN1S(=O)(=O)c1cccc2nsnc12 (configuration not stated) | -41.2
CCOC(=O)C1CN(S(=O)(=O)c2ccccc2)c2cc(S(=O)(=O)CC)ccc2O1 (configuration not stated) | -49.7
O=C1C=C(c2c(O)ccc3ccccc23)c2ccccc2C1=O | -54.1
COc1ccc(OC)c(/C=N/NC(=O)c2[nH]ncc2Br)c1 | -44.0
COc1ccccc1C(=O)/C=C/c1ccc(N2CCCCC2)c([N+](=O)[O-])c1 | 187.3*
CO[C@H]1CN(C)C(=O)c2ccc(NC(=O)c3ccno3)cc2OC[C@H](C)NC[C@H]1C | -50.5
NC(Cc1ccccc1)c1csc(NC(=O)Nc2ccccc2Oc2ccccc2)n1 (configuration not stated) | 71.2*
Cc1ccc(O)c(C(=O)c2cnc3c(c2)CN(CCC(C)C)C(=O)N3)c1 | 69.8*
C=CC(=O)N1C/C(=C/c2ccc(F)cc2)C(=O)/C(=C\c2ccc(F)cc2)C1 | -82.7
CCN1CCN(C(=O)c2c(-c3c(F)cccc3Cl)noc2C)CC1 | 71.2*
O=C(C[C@@H]1CC[C@@H](NS(=O)(=O)c2ccc(F)cc2)[C@H](CO)O1)N1CCN(c2ccccc2)CC1 | -48.6
CC(=NNC(=S)N1CCC1)c1ccccn1 | 190.1*
CC(=O)N(c1cccc(C)c1)S(=O)(=O)c1ccc(Cl)cc1 | -53.0
Cc1ccc(N2C(=O)c3ccccc3NC2C(C)Cc2ccc3c(c2)OCO3)cc1 (configuration not stated) | -40.2
CN(C)C(=O)C[C@H]1C[C@@H]2c3cc(NC(=O)C4CCOCC4)ccc3O[C@@H]2[C@H](CO)O1 | -41.2
Cc1cc2oc(=O)cc(CN3CCC(C)CC3)c2cc1C | -41.9
COc1cc(-c2cnc3c(NC=O)cc(-c4ccccc4)cn23)cc(OC)c1OC | 105.1*
COCCCn1[nH]c2c3c(ccc2c1=O)C(=O)c1ccccc1C3=O | -45.5
CC(=O)c1cccc(-c2ccnc3c2CC(C(=O)NCc2ccco2)O3)c1 (configuration not stated) | 51.6*
O=C(Cn1ncc(Cl)c(Cl)c1=O)c1ccc(Cl)cc1 | -85.3
C[C@@H]1CN([C@@H](C)CO)S(=O)(=O)c2ccc(-c3ccccc3)cc2O[C@@H]1CN(C)C(=O)c1ccccc1F | -42.3
C[C@@H]1CN([C@H](C)CO)C(=O)CCCn2cc(nn2)CO[C@@H]1CN(C)C(=O)NC1CCCC1 | -45.7
C[C@@H](C(=O)Nc1cc(C(F)(F)F)ccc1N1CCOCC1)N1C(=O)C2CC=CCC2C1=O (some centres not stated) | -41.4
COC(=O)C12OCC34C(CC5C(C)=C(O)C(=O)CC5(C)C3C(O)C1O)OC(=O)C(OC(=O)C=C(C)C)C24 (configuration not stated) | -48.5
COc1ccc(C(=C(CC(=O)O)C(=O)OC(C)(C)C)c2cc(OC)c(OC)c(OC)c2)cc1OC | -47.4
SMILES | PGC1a Ac signal
CCC(C)(CC(=O)O)CC(=O)Nc1cc(C(F)(F)F)cc(C(F)(F)F)c1 (configuration not stated) | -67.6
CC(c1ccccc1)N1C(=O)NC(NC(=O)c2cccnc2)(C(F)(F)F)C1=O (configuration not stated) | 74.3*
CN(C[C@H]1N[C@@H](CO)[C@@H]1c1ccc(C2=CCCC2)cc1)C(=O)c1ccc(F)cc1 | -78.8
COc1cc(/C=N/NC(=O)c2ccc(O)cc2)ccc1OCC(=O)Nc1cccc([N+](=O)[O-])c1 | -52.3
CC1CCCN(Cc2c(O)ccc3c(=O)c(-c4nc5ccccc5s4)c(N)oc23)C1 (configuration not stated) | 62.3*
N#C/C(=C/c1ccc(OCc2ccc(C(=O)O)cc2)c(Br)c1)c1cccc(F)c1 | -96.1
Cc1cc2cc3c(cc2nc1SCC(=O)OC(C)C)OCCO3 | 95.3*
Oc1ccc2ccccc2c1CN1CCCCC1 | 104.4*
COc1ccc(S(=O)(=O)N2c3ccc(F)cc3CCC2C)cc1 (configuration not stated) | 119.9*
COc1ccc(NC(=O)[C@H](Cc2c[nH]c3ccccc23)NC(=O)[C@@H]2Cc3ccccc3CN2)cc1 | -63.5
C[C@@H]1CN([C@@H](C)CO)C(=O)c2cccc(NC(=O)c3ccc(-c4nccs4)cc3)c2O[C@@H]1CN(C)C(=O)Nc1ccc(C(F)(F)F)cc1 | -54.6
CCCCN(C(=O)CCC(=O)Nc1cc(C)on1)C(C(=O)NC1CCCC1)c1ccc(OC)cc1 (configuration not stated) | -45.5
O=Nc1c(O)c2ccccc2c2ccccc12 | -44.7
C/C(=C\C(=O)N1CCc2ccccc21)C(=O)O | 60.1*
COc1ccccc1OCCn1cc(/C=N/NC(=O)c2ccncc2)c2ccccc21 | -49.6
CC1CCCCN1C(=O)CN(C)S(=O)(=O)c1cccc2nsnc12 (configuration not stated) | -41.6
CC1C(=O)CCCCCCCCCC2C1(N1CCOCC1)CS2(=O)=O (configuration not stated) | 61.4*
C[C@@H]1CN([C@H](C)CO)C(=O)c2cc(NC(=O)Cc3cn(C)c4ccccc34)ccc2O[C@@H]1CN(C)C(=O)Nc1ccccc1 | -107.6
C[C@H]1CN([C@@H](C)CO)S(=O)(=O)c2ccc(-c3cncnc3)cc2O[C@H]1CN(C)C(=O)CN(C)C | -52.9
O=C(N/N=C/c1ccc([N+](=O)[O-])o1)c1cc2ccccc2o1 | 329.5*
COc1ccc(NC(=O)N[C@H]2CC[C@@H](CCn3cc(-c4ccccc4F)nn3)O[C@H]2CO)cc1 | -50.4
CCC(=O)N(C)C[C@@H]1Oc2ncc(C#CCc3ccccc3)cc2C(=O)N([C@H](C)CO)C[C@@H]1C | -100.6
CO[C@@H]1CN(C)C(=O)c2ccc(NC(=O)Nc3c(C)noc3C)cc2OC[C@H](C)N(CC2CC2)C[C@@H]1C | -100.7
Cc1ccc(S(=O)(=O)C(C#N)c2nc3ccccc3nc2N2CCCC2)cc1 (configuration not stated) | -49.7
O=C(c1cccc(Cl)c1)N1CCN(c2ccc(N3CCOCC3)nn2)CC1 | -46.1
SMILES | PGC1a Ac signal
Cc1noc(C)c1NC(=O)Nc1ccc2c(c1)C(=O)N([C@H](C)CO)C[C@@H](C)[C@@H](CN(C)S(=O)(=O)c1ccc(F)cc1)OCCCC[C@@H](C)O2 | -42.2
COc1ccc2c3c([nH]c2c1)[C@H](CO)N(C(=O)c1ccncc1)CC31CN(C(=O)c2ccncc2)C1 | -52.9
O=C(NC(Nc1cc(C(F)(F)F)ccc1Cl)C(=O)c1ccccc1)c1ccccc1 (configuration not stated) | 99.8*
Cc1cc2c(c(/C=C/C(=O)c3ccccc3)c1)OC1(C=C2)Oc2ccccc2C(=O)N1C (configuration not stated) | -49.6
CCOC(=O)C1=C(CS(=O)(=O)c2ccccc2)NC(=O)NC1c1ccc(O)c(OC)c1 (configuration not stated) | -52.4
O=Nc1ccc(O)c2ncccc12 | 245.0*
CC(NC(=O)Nc1cccnc1)(C(F)(F)F)C(F)(F)F | 62.1*
Cc1cc(C(=O)Nc2cccc3c2O[C@H](CN(C)C(=O)Nc2ccc4c(c2)OCO4)[C@@H](C)CN([C@H](C)CO)C3=O)n(C)n1 | -57.6
N#Cc1ccc(Oc2cccnc2)cc1C#N | 52.7*
Cc1cccc2cc(CN(Cc3nnnn3Cc3ccco3)C3CCCC3)c3nnnn3c12 | 55.5*
Cc1nnnn1/C(=C\c1ccccc1)C(=O)OCC(=O)Nc1cccc(S(=O)(=O)N(C)C)c1 | 96.4*
O=C(COc1ccc([N+](=O)[O-])cc1)Nc1ccc(C(=O)NCc2cccnc2)cc1 | 191.9*
Cc1ccc(NC(=O)Cn2ncc(Cl)c(Cl)c2=O)cc1S(=O)(=O)N1CCCCC1 | 90.3*
CC(C)CC(=O)/C(=C\c1ccc(Cl)cc1Cl)n1cncn1 | -60.3
